Source: ChEMBL document CHEMBL4513216, “Probing the Open Global Health Chemical Diversity Library for Multistage-Active Starting Points for Next-Generation Antimalarials” (ACS Infect Dis, 2020)

Assay: Toxicity liver stage against HepG2, at 10uM
Format: cell-based
Set-up: test concentration 10 uM, cell line HepG2-A16-CD81EGFP
Conditions: human, HepG2-A16-CD81EGFP cells; read-out: INHIBITION
Summary of the method: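 Uninfected HepG2-A16-CD81EGFP cells, 3 × 10^3 per well, 1536-well, plated on prespotted compound at 10 μM final, parasite-free screening media added to match infected plates; puromycin 10 μM positive, DMSO 0.5% negative; run in parallel with 48 h PbLuc assay at 37 °C, 5% CO2; viability by CellTiter-Glo luminescence, normalized to controls.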

Structure (SMILES)	cytotoxicity at 10 µM [%]
O=C(O)C[C@@H]1CCN(C(=O)c2cccs2)C[C@@H]1CCN1CCCCC1	2.4
Cn1cc(NC(=O)CNC(=O)N2CCN(c3ccc(F)cc3)CC2)cn1	2.27
CC(C)n1nc(O)c2c1NC(=O)CSC2c1cnn(C)c1 (stereo unspecified)	-5.28
COCCn1ccc2c(NC(=O)c3n[nH]c4c3CCC4)cccc21	-1.6
COc1ccc(S(=O)(=O)NCC(c2cccn2C)N(C)C)cc1F (stereo unspecified)	-0.418
CC(O)(CNC(=O)c1c(F)cccc1Cl)C1CC1 (stereo unspecified)	-8.87
CCS(=O)(=O)N1CC(c2nc(-c3cccs3)no2)C1	-7.3
CCOc1ccccc1NC(=O)NCC(C)(O)CCSC (stereo unspecified)	-6.14
CC(C)COCC1CN(Cc2ccoc2)Cc2ncn(C)c21 (stereo unspecified)	4.53
CS(=O)(=O)N1CCc2nc(NC(=O)Nc3c(F)cccc3F)sc2C1	-10.4
CCC(=O)N1CCC(c2nc3ccc(NC(C)C)cn3n2)CC1	-10.2
CCC(CCNC(=O)c1cc(C2CC2)nc2c1cnn2C)n1cccn1 (stereo unspecified)	2.04
COCC(=O)N1CCC(c2c(C(=O)N(C)C)sc3ncccc23)C1 (stereo unspecified)	1.55
CN(CC1(C)COC1)C(=O)c1cc(-c2cnn(C)c2)nc2ccccc12	0.89
Cc1c[nH]nc1C1CCN(c2cnccn2)C1 (stereo unspecified)	5.3
O=C(c1cccnc1)N1CCCC(c2ccnc3nccn23)C1 (stereo unspecified)	6.2
CN(CC1(O)CCCN(c2ccccn2)C1)C(=O)Cc1ccsc1 (stereo unspecified)	-1.11
CC(C)(C)c1nc(CN(Cc2ccccc2Cl)C2CCCC2)no1	3.25
Cn1ccc(C(=O)Nc2nccn2Cc2ccccc2Cl)cc1=O	-1.92
CCc1ncc2c(n1)CN(CC1CCCCO1)CC2 (stereo unspecified)	-21.1
CCC(NC(=O)NCc1nncn1CC)c1ccc(OC)cc1 (stereo unspecified)	1.97
Cc1ccc(CC(=O)NCC(O)c2ccc(Cl)cc2Cl)cn1 (stereo unspecified)	-10.1
CC(C(=O)NC(C)(C)C)S(=O)(=O)Cc1noc(C(C)(C)C)n1 (stereo unspecified)	-10.8

Structure (SMILES)	cytotoxicity at 10 µM [%]
COc1ccccc1CC1CCCN1C(=O)c1cn[nH]c1C (stereo unspecified)	0.58
Cc1ccc(NC(=O)N2CC[C@@H](O)C2)c(-c2nc(C3CC3)no2)c1	-4.16
Cc1nn(CC(=O)NCC2(C(N)=O)CCOCC2)c(C)c1Cl	2.83
CC(C)CCC(=O)NC(C#N)CC(C)C (stereo unspecified)	2.53
O=S(=O)(c1ccc(Cl)s1)N1CCCn2ncnc21	-3.06
CCOCC(=O)N(C)Cc1nc(C(F)(F)F)cs1	2.49
Cc1nc(CSc2ccc(C(F)(F)F)cn2)no1	-3.38
O=C(N1CCN(c2ccccc2O)CC1)C1(O)Cc2ccccc2C1	0.0894
COC1CCN(CCNC(=O)C2CCCCC2)CC1	0.545
O=C(COC1CCCC1)N1CCCN(c2ncccn2)CC1	15.9
CC(C(=O)Nc1ccnn1C(C)C)N1CCN(Cc2ccon2)CC1 (stereo unspecified)	0.72
NC(=O)NC(=O)Cn1ccc2sccc2c1=O	0.354
COc1ncccc1NC(=O)N1CCCC1c1cc(C)no1 (stereo unspecified)	-9.66
OC(CN(Cc1ccccc1)Cc1cscn1)c1cccs1 (stereo unspecified)	4.74
O=C(Cc1csc(-c2ncccn2)n1)N1CCN2CCCCC2C1 (stereo unspecified)	7.94
Cc1ccsc1CNCc1c(C(C)C)nn(C)c1N1CCOCC1	8.42
Cc1cc(N2CCC(NCCOc3ccccc3)CC2)nc(C)n1	-6.11
COc1ccccc1C(=O)Nc1c(C)cnn1CC1CC1	-3.47
Cn1cc(N2CCCC(SCc3ccco3)C2=O)cn1 (stereo unspecified)	17.3
O=C(CCc1ccccn1)NCC(O)c1ccc(Cl)cc1Cl (stereo unspecified)	8.54
Cn1cc(CNCCNC(=O)Cc2ccccc2)c(-c2cccnc2)n1	13.1
COCc1cccc(NC(=O)N(C)Cc2ncc(C)c(OC)c2C)c1	-1.01
CC(C)c1ccc(NC(=O)c2ncc(C(N)=O)cc2Cl)cc1	-1.85

Structure (SMILES)	cytotoxicity at 10 µM [%]
Cc1ccc(CCCC(=O)N2CCCC(CS(N)(=O)=O)C2)s1 (stereo unspecified)	17.9
NS(=O)(=O)c1cnc(NCC2(c3ccccc3)CCC2)s1	-4.88
CC(=O)N1CCCC(C(=O)NCCc2ccc(F)c(Br)c2)C1 (stereo unspecified)	4.64
OCCN(Cc1nc(-c2ccc3c(c2)OCO3)no1)CC1CC1	8.37
CC(NCc1cccc(S(=O)(=O)N(C)C)c1)c1ccccn1 (stereo unspecified)	-10.5
Cc1nc(Cn2c3c(ccc2=O)CC(N)CC3)cs1 (stereo unspecified)	1.88
COCCN1CCN(S(=O)(=O)C2CC2)Cc2cccnc21	4.73
CCOCC1CC2(CCN(C(=O)c3cscn3)CC2)CO1 (stereo unspecified)	2.42
Cc1ccc(N2CCC3(CCN(C(=O)c4ccsc4)CC3)CC2)nn1	2.19
Cn1cccc1C(=O)N1CCn2cc(CNC(=O)CC3CC3)nc2C1	3.11
CN1CCC(CNC(=O)c2ccc3cccc(Cl)c3n2)C1 (stereo unspecified)	-8.93
CCc1noc(CN(CC)Cc2cc3ccc(C)cc3[nH]c2=O)n1	0.417
COC(=O)C1C=CCN1C(=O)c1cc(COc2ccccc2)[nH]n1 (stereo unspecified)	-4.45
CC(C)n1cnnc1CN(C)C1CCCNC1 (stereo unspecified)	6.9
COC(=O)C1CCCCN1C(=O)c1cn(C/C=C/c2ccccc2)nn1 (stereo unspecified)	3.98
CCn1c(C2CCN(C(=O)c3cc(CC(C)C)no3)CC2)nn(C)c1=O	-2.51
Cc1nc(O)cc(C2CCN(C(=O)c3[nH]nc4c3CC(C)CC4)CC2)n1 (stereo unspecified)	3.06
CCN(CC)C(=O)c1ccc(Cl)c(NC(=O)c2cc[nH]n2)c1	7.86
CCn1cc(CN2CCCC(c3[nH]ncc3-c3ccc(F)cc3)C2)cn1 (stereo unspecified)	1.63
CC(C)C(=O)N1CCC(CNc2nc(C(C)C)nc3c2cnn3C)CC1	-4.25
CCC(CO)N(C/C(C)=C/c1ccco1)Cc1ccco1 (stereo unspecified)	-3.41
COCC[C@]1(O)CCN(C(=O)C2CCN(C3CCCC3)CC2)C[C@H]1C	-0.292
O=C(NC1CC1)C1CNCCN1C(=O)COc1ccc2c(c1)OCO2 (stereo unspecified)	-1.74

Structure (SMILES)	cytotoxicity at 10 µM [%]
O=C(NCCc1cccs1)N1CCCC2(CCC(=O)N(C3CC3)C2)C1 (stereo unspecified)	-7.82
CCc1cc(NCCN2CCNC2=O)n2nccc2n1	-3.04
C[C@@H]1CN(S(=O)(=O)N2CCCC2)C[C@@]1(O)C1CC1	-5.07
N[C@H]1CN(C(=O)c2ccc3[nH]c(CO)nc3c2)C[C@@H]1c1ccccc1	-1.82
CCn1c(CC2CCN(C(=O)C3COCCO3)CC2)nn(C)c1=O (stereo unspecified)	-0.525
Cc1cc(N2CCC3(CC2)C(C(=O)O)CC(=O)N3C)nc2ccccc12 (stereo unspecified)	-1.6
Cn1c(CN2CCOCC2)nnc1C1CCCN(CC(N)=O)C1 (stereo unspecified)	5.23
O=C1NC(C(=O)NCc2cccnc2Oc2ccc(F)cc2F)CO1 (stereo unspecified)	-1.32
CC(c1ccccn1)N(C)Cc1cccc(C(=O)Nc2nccn2C)c1 (stereo unspecified)	14.6
CC(Nc1nc(-c2ccccc2)nc2c1CCNCC2)c1nccs1 (stereo unspecified)	2.49
O=C(COc1ccc2cccnc2c1)N1CCN[C@H]2CS(=O)(=O)C[C@H]21	7.98
O=S(=O)(Cc1ccccc1Cl)NCCCN1CCCC1	-4.54
COc1cccc(-c2cc(NCC(=O)O)nc3[nH]ccc23)n1	8.09
CSc1cccc(CN(C)C(=O)c2ccc(C3CCCNC3)cc2)c1 (stereo unspecified)	-3.07
CCn1c(N)nc2cc(C(=O)NCCc3ccccc3C)cnc21	-10.8
CC(C(=O)Nc1ccc(N2CCCC2)nc1)n1cccn1 (stereo unspecified)	-17.1
CCC(NC(=O)C1CC1)c1ccccc1OCC(=O)N1CCCC1 (stereo unspecified)	-9.16
CN1CCCC1CNC(=O)CCCOc1cccc(Br)c1 (stereo unspecified)	-11.3
O=C(CCCc1ccccn1)N1CCCC(n2cccn2)C1 (stereo unspecified)	-10.7
CN1CCC(N(C)C(=O)c2cnc3c(cnn3C3CCCC3)c2)CC1	-26.9
O=C(c1ccc(-n2cnnc2)cc1)N1CCCC(n2ccnc2)C1 (stereo unspecified)	-10.7
CCOCC(O)CN1CCN(C(=O)c2cccc(CC#N)c2)CC1 (stereo unspecified)	-16.4
COc1c(C)cnc(CN2CCOC(CNc3cccnn3)C2)c1C (stereo unspecified)	-10.5

Structure (SMILES)	cytotoxicity at 10 µM [%]
Cc1cnc(CN2CCCC2c2noc(C(C)C)n2)cn1 (stereo unspecified)	-15.1
CC(C(=O)NCc1ccc(N2CCCCC2)nc1)S(C)(=O)=O (stereo unspecified)	-8.81
c1ccc2oc(CCCN3CCCC3c3noc(C4CC4)n3)nc2c1 (stereo unspecified)	-13.5
Cn1nc2c(cc1=O)CN(Cc1coc(-c3cccc(F)c3)n1)CC2	-12.6
O=C(c1cc2cc(I)ccc2[nH]1)N1CCC(Nc2cccnn2)CC1	-8.12
CC(=O)N(Cc1ncc(C)o1)C1CCN(Cc2ccccc2C#N)C1 (stereo unspecified)	-15.5
CC(C)c1nc(C2CCCN(C(=O)c3nccn4ccnc34)C2)no1 (stereo unspecified)	-12.7
CCc1nnc(C2Cc3ccccc3CN2Cc2nc(C)no2)o1 (stereo unspecified)	-7.78
CN(C)c1cc(CNC(=O)c2cccnc2O)ccn1	-5.26
CCOc1ccccc1-c1noc(CN2CCOC(CN(C)C)C2)n1 (stereo unspecified)	-5
Cc1cnc(CN(C)C2CCN(CCc3ccccn3)CC2)cn1	-12.1
COCCN1CCN(CCS(=O)(=O)C(F)(F)F)CC1C (stereo unspecified)	-5.77
Cc1cnn(CC2CCCN2Cc2nnc(Cc3ccccc3)o2)c1 (stereo unspecified)	-11.7
CN(C)[C@@H]1CCN(c2ncc(F)cn2)[C@H]1Cc1cccnc1	2.53
CNC(=O)CN1CC[C@H]2CN(C(=O)c3cccn3C)C[C@H]2C1	2.31
O=C(NCc1ccco1)[C@H]1C[C@@H]2CCN(c3ncccn3)C[C@H]2O1	7.1
CC(=O)N1CCC(c2nc3ccc(NC4CCC4)cn3n2)CC1	-107
CSc1nc(N)cc(N2C[C@H]3CC[C@@H](C2)N(Cc2cscn2)C3=O)n1	-12
O=C(N[C@@H]1C[C@@H]2CC[C@H]1C2)C1(Oc2ccc(Cl)cc2)CCNCC1	-5.26
